What was measured:
Cannabinoid receptor 1 [1] = target: Cannabinoid receptor 1 (Rattus norvegicus, UniProt P20272); assay: Displacement of [3H]CP-55940 from Sprague-Dawley rat brain CB1 receptor after 90 mins by scintillation counting analysis
Outline: (§1)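 Competition with [³H]CP-55,940 (1.0 nM stated in rat CB₁ section; 0.5 nM in general protocol) against 1 nM–10 μM compound, 90 min at 30 °C. GF/C filtration, scintillation counting. Ki via Cheng-Prusoff; mean SEM, n = 4.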

Homo sapiens = species on record: Homo sapiens; assay: Selectivity index, ratio of Ki for human CB1 receptor to Ki for human CB2 receptor
Cannabinoid receptor 2 [2] = target: T1, Cannabinoid receptor 2 (Homo sapiens, UniProt P34972); assay: Inverse agonist activity at human CB2 receptor expressed in CHO cell membrane assessed as increase in forskolin-stimulated cAMP production at 10 uM by scintillation counting analysis relative to WIN55212-2
Outline: (§2)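 Whole hCB₂ CHO cells (1 × 10⁶/assay) in HEPES-buffered saline with glucose, pH 7.4, preincubated 10 min at 37 °C with 0.5 mM Ro 20-1724. Compound at 1 or 10 μM with 1 μM forskolin. Stopped with cold 6% TCA, ether-extracted; cAMP measured by [³H]cAMP competition binding with adrenal binding protein. Expressed as % increase versus WIN 55,212-2 (set −100%); n = 4.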

Cannabinoid receptor 2 [3] = target: T1, Cannabinoid receptor 2; assay: Inverse agonist activity at human CB2 receptor expressed in CHO cell membrane assessed as increase in forskolin-stimulated cAMP production at 1 uM by scintillation counting analysis relative to WIN55212-2; outline: as §2
[4] = target: Cannabinoid receptor 1 (Rattus norvegicus) (UniProt P20272); assay: Displacement of [3H]CP-55940 from Sprague-Dawley rat brain CB1 receptor at > 10 uM after 90 mins by scintillation counting analysis; outline: as §1
Cannabinoid receptor 2 [5] = target: T1, Cannabinoid receptor 2; assay: Displacement of [3H]CP-55940 from human CB2 receptor expressed in CHO cell membrane after 60 mins by scintillation counting analysis; format: cell membranes
Outline: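 Human CB₂-expressing CHO cell membranes in 50 mM Tris-HCl, 0.5% BSA, 5 mM MgCl₂, 1 mM EDTA, pH 7.4. Binding of 0.5 nM [³H]CP-55,940 competed with 1 nM–10 μM compound for 60 min at 30 °C, then GF/C filtration and scintillation counting. Ki by Cheng-Prusoff from IC50; mean SEM of n = 4.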

Cannabinoid receptor 1 [6] = target: T2, Cannabinoid receptor 1 (Homo sapiens, UniProt P21554); assay: Displacement of [3H]CP-55940 from human CB1 receptor expressed in CHO cell membrane after 90 mins by scintillation counting analysis; format: cell membranes
Outline: (§3)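 Membranes from CHO cells stably expressing human CB₁ (G418-maintained), suspended in 50 mM Tris-HCl, 0.5% BSA, 5 mM MgCl₂, 2.5 mM EDTA, pH 7.4. Displacement of 0.5 nM [³H]CP-55,940 by 1 nM–10 μM compound, 90 min, 30 °C. Filtration on GF/C, scintillation counting. Cheng-Prusoff Ki, LIGAND fitting; mean SEM, n = 4.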

Cannabinoid receptor 2 [7] = target: T3, Cannabinoid receptor 2 (Rattus norvegicus, UniProt Q9QZN9); assay: Displacement of [3H]CP-55940 from Sprague-Dawley rat spleen CB2 receptor after 60 mins by scintillation counting analysis
T3 sequence (Q9QZN9 whole entry): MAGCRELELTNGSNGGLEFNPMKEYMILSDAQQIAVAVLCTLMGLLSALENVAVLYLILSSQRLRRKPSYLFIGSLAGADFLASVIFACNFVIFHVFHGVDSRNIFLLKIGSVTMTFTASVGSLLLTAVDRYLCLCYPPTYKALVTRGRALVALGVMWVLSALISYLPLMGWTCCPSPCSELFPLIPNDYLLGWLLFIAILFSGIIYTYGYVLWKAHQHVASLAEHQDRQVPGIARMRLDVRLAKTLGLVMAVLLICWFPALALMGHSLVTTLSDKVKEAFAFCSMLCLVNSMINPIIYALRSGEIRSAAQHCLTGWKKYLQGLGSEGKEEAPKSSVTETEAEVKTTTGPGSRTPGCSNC
Outline: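 Competed against 0.5 nM [³H]CP-55,940 using 1 nM–10 μM compound for 60 min at 30 °C. Bound ligand collected on GF/C filters and counted. Ki from IC50 by Cheng-Prusoff; mean SEM of n = 4.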

Cannabinoid receptor 1 [8] = target: T2, Cannabinoid receptor 1; assay: Displacement of [3H]CP-55940 from human CB1 receptor expressed in CHO cell membrane at > 10 uM after 90 mins by scintillation counting analysis; format: cell membranes; outline: as §3

T1 sequence (P34972 whole entry): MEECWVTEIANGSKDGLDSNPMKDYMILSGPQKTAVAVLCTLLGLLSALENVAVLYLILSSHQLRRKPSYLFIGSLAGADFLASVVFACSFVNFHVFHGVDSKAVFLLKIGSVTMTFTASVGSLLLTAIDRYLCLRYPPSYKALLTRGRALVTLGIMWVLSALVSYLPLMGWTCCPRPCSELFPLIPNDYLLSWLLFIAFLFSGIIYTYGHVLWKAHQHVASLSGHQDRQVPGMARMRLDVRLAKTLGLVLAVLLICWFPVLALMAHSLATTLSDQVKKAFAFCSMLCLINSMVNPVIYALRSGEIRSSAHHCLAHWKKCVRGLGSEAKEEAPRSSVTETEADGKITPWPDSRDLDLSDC
Sequence of Cannabinoid receptor 1 (Rattus norvegicus) (P20272 whole entry): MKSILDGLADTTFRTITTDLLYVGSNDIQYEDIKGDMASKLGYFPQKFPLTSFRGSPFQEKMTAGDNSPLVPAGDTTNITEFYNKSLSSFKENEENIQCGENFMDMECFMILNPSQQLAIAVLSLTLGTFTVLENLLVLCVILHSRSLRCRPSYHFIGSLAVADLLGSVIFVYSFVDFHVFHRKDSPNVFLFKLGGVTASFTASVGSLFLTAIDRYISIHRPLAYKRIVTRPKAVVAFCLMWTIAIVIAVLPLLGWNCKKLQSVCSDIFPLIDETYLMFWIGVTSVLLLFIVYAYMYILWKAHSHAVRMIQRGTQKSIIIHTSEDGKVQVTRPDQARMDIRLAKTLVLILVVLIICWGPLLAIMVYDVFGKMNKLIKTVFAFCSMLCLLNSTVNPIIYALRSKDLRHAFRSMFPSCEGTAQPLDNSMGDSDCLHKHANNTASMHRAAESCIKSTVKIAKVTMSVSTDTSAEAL
Sequence of Cannabinoid receptor 1 (Rattus norvegicus, UniProt P20272) (P20272 whole entry): as above
T2 sequence (P21554 whole entry): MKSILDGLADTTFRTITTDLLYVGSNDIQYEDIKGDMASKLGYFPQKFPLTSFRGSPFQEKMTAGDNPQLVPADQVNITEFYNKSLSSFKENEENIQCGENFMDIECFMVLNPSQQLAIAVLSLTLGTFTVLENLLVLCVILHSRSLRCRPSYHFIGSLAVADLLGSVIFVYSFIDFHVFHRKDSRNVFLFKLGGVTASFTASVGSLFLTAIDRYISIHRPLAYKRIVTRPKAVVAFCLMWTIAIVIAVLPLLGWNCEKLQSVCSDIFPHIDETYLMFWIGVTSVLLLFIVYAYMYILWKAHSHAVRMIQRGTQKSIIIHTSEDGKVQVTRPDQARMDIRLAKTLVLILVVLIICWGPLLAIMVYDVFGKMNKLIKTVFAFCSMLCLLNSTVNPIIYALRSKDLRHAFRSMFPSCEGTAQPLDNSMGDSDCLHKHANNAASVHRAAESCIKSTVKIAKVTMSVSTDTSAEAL

| SMILES | Ki (Cannabinoid receptor 1 [1]) [nM] | Ratio Ki (Homo sapiens) | Activity (Cannabinoid receptor 2 [2]) [%] | Activity (Cannabinoid receptor 2 [3]) [%] | Activity [4] [%] | Ki (Cannabinoid receptor 2 [5]) [nM] | Ki (Cannabinoid receptor 1 [6]) [nM] | Ki (Cannabinoid receptor 2 [7]) [nM] | Activity (Cannabinoid receptor 1 [8]) [%] |
| --- | --- | --- | --- | --- | --- | --- | --- | --- | --- |
| CCCCCn1cc(C(=O)NC2CCCCCC2)c(=O)n2nc(-c3ccc(Cl)cc3)cc12 | > 10000 | > 1580 | 162 | 121 | 47 | 6.31 | > 10000 | 6.53 | 40 |
| CCCCCn1cc(C(=O)NC2CCCCCC2)c(=O)n2nc(-c3ccccc3Cl)cc12 | > 10000 | > 970 | 69 | 53 | 42 | 10.3 | > 10000 | 12.3 | 35 |
| CCCCCn1cc(C(=O)NC2CCCCC2)c(=O)n2nc(C)cc12 | 1580 | 58 | 54 | 42 | – | 22 | 1280 | 26 | – |
| CCCCCn1cc(C(=O)NC2CCC(C)CC2)c(=O)n2nc(C)cc12 (configuration not stated) | 2600 | 23 | 67 | 48 | – | 106 | 2430 | 120 | – |
| CCCCCn1cc(C(=O)NC23CC4CC(CC(C4)C2)C3)c(=O)n2nc(-c3ccc(Cl)cc3Cl)cc12 | > 10000 | > 333 | 112 | 87 | 40 | 30 | > 10000 | 35 | 37 |
| CCCCCn1cc(C(=O)NC2CCCCC2)c(=O)n2nc(-c3ccccc3)cc12 | 750 | 17 | 123 | 92 | – | 42 | 702 | 50 | – |
| CCCCCn1cc(C(=O)NC2CCCCCC2)c(=O)n2nc(CC)cc12 | 220 | 38 | 159 | 137 | – | 5.22 | 200 | 5.63 | – |
| CCCCCn1cc(C(=O)NC23CC4CC(CC(C4)C2)C3)c(=O)n2nc(-c3cccs3)cc12 | > 10000 | > 1600 | 102 | 89 | 22 | 6.24 | > 10000 | 7.52 | 26 |
| CCCCCn1cc(C(=O)NC23CC4CC(CC(C4)C2)C3)c(=O)n2nc(C)c(-c3ccc(OC)cc3)c12 | > 10000 | > 28 | 60 | 36 | 5 | 350 | > 10000 | 434 | 4 |
| CCCCCn1cc(C(=O)NC23CC4CC(CC(C4)C2)C3)c(=O)n2nc(-c3ccc(C)cc3)cc12 | > 10000 | > 2930 | 168 | 138 | 45 | 3.41 | > 10000 | 3.82 | 38 |
| CCCCCn1cc(C(=O)NC2CCCCCC2)c(=O)n2nc(-c3ccco3)cc12 | > 10000 | > 1520 | 88 | 42 | 20 | 6.57 | > 10000 | 7.23 | 16 |
| CCCCCn1cc(C(=O)NC23CC4CC(CC(C4)C2)C3)c(=O)n2nc(-c3ccoc3)cc12 | > 10000 | > 990 | 92 | 56 | 17 | 10.1 | > 10000 | 12.4 | 19 |
| CCCCCn1cc(C(=O)NC23CC4CC(CC(C4)C2)C3)c(=O)n2nc(C)c(Br)c12 | > 10000 | > 45 | 48 | 32 | 1 | 220 | > 10000 | 272 | 1 |
| CCCCCn1cc(C(=O)NC2CCCCC2)c(=O)n2nc(-c3ccco3)cc12 | > 10000 | > 1050 | 103 | 73 | 30 | 9.52 | > 10000 | 10.4 | 21 |
| CCCCCn1cc(C(=O)NC2CCCCC2)c(=O)n2nc(-c3ccc(C)cc3)cc12 | > 10000 | > 175 | 93 | 63 | 25 | 57 | > 10000 | 62 | 20 |
| CCCCCn1cc(C(=O)NC2CCCCC2)c(=O)n2nc(CC)cc12 | 480 | 40 | 146 | 121 | – | 10.4 | 420 | 11.5 | – |
| CCCCCn1cc(C(=O)NC23CC4CC(CC(C4)C2)C3)c(=O)n2nc(-c3c(Cl)cccc3Cl)cc12 | > 10000 | > 102 | 62 | 38 | 18 | 98 | > 10000 | 110 | 21 |
| CCCCCn1cc(C(=O)NC23CC4CC(CC(C4)C2)C3)c(=O)n2nc(C)c(-c3ccccc3)c12 | > 10000 | > 55 | 51 | 34 | 15 | 181 | > 10000 | 214 | 15 |
| CCCCCn1cc(C(=O)NC2CCCCCC2)c(=O)n2nc(-c3ccc(C)cc3)cc12 | > 10000 | > 970 | 107 | 81 | 49 | 10.3 | > 10000 | 13.2 | 39 |
| CCCCCn1cc(C(=O)NC2CCCCC2)c(=O)n2nc(C(C)(C)C)cc12 | 720 | 55 | 115 | 85 | – | 12.3 | 675 | 14.2 | – |
| CCCCCn1cc(C(=O)NC23CC4CC(CC(C4)C2)C3)c(=O)n2nc(-c3cc(C)cs3)cc12 | > 10000 | > 666 | 97 | 71 | 15 | 15 | > 10000 | 18 | 13 |
| CCCCCn1cc(C(=O)NC2CCCCCC2)c(=O)n2nc(-c3ccccc3)cc12 | 900 | 27 | 134 | 103 | – | 31 | 825 | 35 | – |
| CCCCCn1cc(C(=O)NC23CC4CC(CC(C4)C2)C3)c(=O)n2nc(C)cc12 | 1460 | 88 | 75 | 56 | – | 12.7 | 1120 | 15.3 | – |
| CCCCCn1cc(C(=O)NC2CCCCCC2)c(=O)n2nc(C)cc12 | 642 | 51 | 63 | 44 | – | 10.3 | 527 | 12.4 | – |
| CCCCCn1cc(C(=O)NC23CC4CC(CC(C4)C2)C3)c(=O)n2nc(C(C)(C)C)cc12 | 675 | 124 | 189 | 114 | – | 4.95 | 612 | 5.54 | – |
| CCCCCn1cc(C(=O)NCc2ccccc2)c(=O)n2nc(C)cc12 | 3690 | 9.2 | 52 | 38 | – | 358 | 3290 | 428 | – |
